According to ChEMBL document CHEMBL1141352, “Microbial transformation of cephalomannine by Luteibacter sp” (J Nat Prod, 2007):

Tests used:
Assay type in all cases: functional, cell-based
BGC-823 = test: Cytotoxicity against human BGC823 cells by MTT assay
How it was run: (§1)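 Cells kept in RPMI 1640 with 10% FBS, penicillin 100 units/mL and streptomycin 100 μg/mL, at 37 °C in humidified 5% CO2. Seeded at 1200 cells/well; compounds added after 24 h and incubated 96 h. Tested at 10^-5 to 10^-9 M (five concentrations) from DMSO stocks, with 0.1% DMSO final, in triplicate wells. Viability by MTT formazan absorbance at 570 nm.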

HCT-8 = test: Cytotoxicity against human HCT8 cells by MTT assay; how it was run: as §1
A549 = test: Cytotoxicity against human A549 cells by MTT assay; how it was run: as §1
A2780 = test: Cytotoxicity against human A2780 cells by MTT assay; how it was run: as §1
Bel-7402 = test: Cytotoxicity against human Bel7402 cells by MTT assay; how it was run: as §1

SMILES | IC50 (BGC-823) | IC50 (HCT-8) | IC50 (A549) | IC50 (A2780) | IC50 (Bel-7402)
CC(=O)O[C@@]12CO[C@@H]1C[C@@H](O)[C@@]1(C)C(=O)C(=O)C3=C(C)[C@@H](O)C[C@@](O)([C@@H](OC(=O)c4ccccc4)[C@H]21)C3(C)C | 1380 nM | > 10000 nM | > 10000 nM | 4890 nM | > 10000 nM
CC(=O)O[C@H]1C(=O)[C@]2(C)[C@@H](O[C@H]3OC[C@@H](O)[C@H](O)[C@H]3O)C[C@H]3OC[C@@]3(OC(C)=O)[C@H]2[C@H](OC(=O)c2ccccc2)[C@]2(O)C[C@H](O)C(C)=C1C2(C)C | > 10000 nM | > 10000 nM | > 10000 nM | > 10000 nM | > 10000 nM
C/C=C(\C)C(=O)N[C@@H](c1ccccc1)[C@@H](O)C(=O)O[C@H]1C[C@@]2(O)[C@@H](OC(=O)c3ccccc3)[C@@H]3[C@]4(OC(C)=O)CO[C@@H]4C[C@H](O)[C@@]3(C)C(=O)[C@H](O)C(=C1C)C2(C)C | 100 nM | 3290 nM | > 10000 nM | 90 nM | 2690 nM
C/C=C(/C)C(=O)N[C@@H](c1ccccc1)[C@@H](O)C(=O)O[C@H]1C[C@@]2(O)[C@@H](OC(=O)c3ccccc3)[C@@H]3[C@]4(OC(C)=O)CO[C@@H]4C[C@@H](O)[C@@]3(C)C(=O)[C@H](O)C(=C1C)C2(C)C | 790 nM | 2230 nM | 3240 nM | 350 nM | 3530 nM
C/C=C(/C)C(=O)N[C@@H](c1ccccc1)[C@@H](O)C(=O)O[C@H]1C[C@@]2(O)[C@@H](OC(=O)c3ccccc3)[C@@H]3[C@]4(OC(C)=O)CO[C@@H]4C[C@@H](O)[C@@]3(C)C(=O)[C@H](OC(C)=O)C(=C1C)C2(C)C | 90 nM | 230 nM | 90 nM | 70 nM | 690 nM
CCC(C)C(=O)N[C@@H](c1ccccc1)[C@@H](O)C(=O)O[C@H]1C[C@@]2(O)[C@@H](OC(=O)c3ccccc3)[C@@H]3[C@]4(OC(C)=O)CO[C@@H]4C[C@@H](O)[C@@]3(C)C(=O)[C@H](OC(C)=O)C(=C1C)C2(C)C (stereo not given in full) | 530 nM | 1570 nM | 2240 nM | 650 nM | 3300 nM
C/C=C(\C)C(=O)N[C@@H](c1ccccc1)[C@@H](O)C(=O)O[C@H]1C[C@@]2(O)[C@@H](OC(=O)c3ccccc3)[C@@H]3[C@]4(OC(C)=O)CO[C@@H]4C[C@H](O)[C@@]3(C)C(=O)[C@H](OC(C)=O)C(=C1C)C2(C)C [CEPHALOMANNINE] | 100 nM | 310 nM | 100 nM | 100 nM | 920 nM
CC(=O)O[C@H]1C(=O)[C@@]2(C)[C@H]([C@H](OC(=O)c3ccccc3)[C@]3(O)C[C@H](OC(=O)[C@H](O)[C@@H](NC(=O)c4ccccc4)c4ccccc4)C(C)=C1C3(C)C)[C@]1(OC(C)=O)CO[C@@H]1C[C@@H]2O [PACLITAXEL] | 7 nM | 37 nM | 19 nM | 6.3 nM | 100 nM
